Experiment [1] deals with PANC-1 pancreatic carcinoma. In words: Cytotoxicity. The experiment is classed as cell-based, human. The method in brief: (§1)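 Test compound assessed for effect on proliferation of human PANC-1 pancreatic carcinoma and DLD-1 colorectal adenocarcinoma cells, both lines obtained from ATCC. The procedure follows a previously described protocol. Each sample was assayed at least three times to derive the final value.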

The test system of experiment [2] is Candida albicans (ATCC 44506). Nature of the experiment: Antimicrobial assay, C. albicans. The experiment is classed as cell-based. The settings on record: at the concentrations tested.
For experiment [3], the system named is Pseudomonas aeruginosa (ATCC 27853). Nature of the experiment: Antimicrobial assay, P. aeruginosa. Type of experiment: cell-based. The settings on record: at the concentrations tested.
Experiment [4] has as its system DLD-1 human colorectal adenocarcinoma. Nature of the experiment: Cytotoxicity. Type of experiment: cell-based. The method in brief:
as §1

Experiment [5] has as its system NCI/ADR-Res (multi drug resistant ovarian cancer cell line). In words: Cytotoxicity. The conditions noted are these: at a concentration of 5.2 µM. Type of experiment: cell-based, human.
Experiment [6] deals with MCL-1 binding to Bak (Homo sapiens, UniProt Q07820). Nature of the experiment: MCL-1 assay.
Chain of MCL-1 binding to Bak (Q07820 whole entry): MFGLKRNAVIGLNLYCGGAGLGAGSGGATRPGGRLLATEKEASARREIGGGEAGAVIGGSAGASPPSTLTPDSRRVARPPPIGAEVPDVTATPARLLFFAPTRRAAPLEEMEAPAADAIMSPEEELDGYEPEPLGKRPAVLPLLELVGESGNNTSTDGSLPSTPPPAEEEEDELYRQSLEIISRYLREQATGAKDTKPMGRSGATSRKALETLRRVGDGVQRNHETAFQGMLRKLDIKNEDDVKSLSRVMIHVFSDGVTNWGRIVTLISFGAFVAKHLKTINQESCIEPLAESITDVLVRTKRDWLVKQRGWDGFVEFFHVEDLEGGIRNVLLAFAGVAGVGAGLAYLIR

Molecules are shown by their SMILES.

With `CCC[C@@H](O)Cc1c(Br)c(O)c2c(=O)c3c(O)cc(O)c4c5c(O)cc(O)c6c(=O)c7c(O)c(Br)c(C[C@H](C)O)c8c1c2c(c34)c(c65)c78` [Gymnochrome E, 1,6,8,10,11,13-hexahydroxy-2,5-dibromo-3-(2-hydroxypropyl)-4-(2-hydroxypentyl)-phenanthroperylene-7,14-quinone], in experiment [1] (at a concentration of 6.4 µM), the “inhibitory activity against PANC-1” value is “did not show significant inhibitory activity”. Also, the “activity against Candida albicans” value in experiment [2] is reported as “did not show activity”. In experiment [3], the “activity against Pseudomonas aeruginosa” value is “did not show activity”. Moreover, in experiment [4] (at a concentration of 6.4 µM), the “inhibitory activity against DLD-1” value is recorded as “did not show significant inhibitory activity”.
As to `CCC[C@@H](O)Cc1c(Br)c(O)c2c(=O)c3c(O)c(Br)c(O)c4c5c(O)c(Br)c(O)c6c(=O)c7c(O)c(Br)c(C[C@H](O)CCC)c8c1c2c(c34)c(c65)c78` [Gymnochrome F, 1,6,8,10,11,13-hexahydroxy-2,5,9,12-tetrabromo-3,4-(2-hydroxypentyl)-phenanthroperylene-7,14-quinone], the “inhibitory activity against PANC-1” value in experiment [1] (at a concentration of 5.2 µM) is “did not show significant inhibitory activity”. In addition, the “activity against Candida albicans” value in experiment [2] was “did not show activity”. Moreover, the “inhibitory activity against NCI/ADR-Res” value in experiment [5] is listed as “did not show significant inhibitory activity”. Moreover, in experiment [3], the “activity against Pseudomonas aeruginosa” value was “did not show activity”. Moreover, the “inhibition of MCL-1 binding to Bak (in words)” value in experiment [6] is “moderate inhibitor”. For the same compound, the “inhibitory activity against DLD-1” value in experiment [4] (at a concentration of 5.2 µM) is recorded as “did not show significant inhibitory activity”.

These data come from PMC2859091 (Journal of natural products, 2010).
